Compound activity as filed in PubChem BioAssay.
Arrestin-AP2 inh – inhibitors of human beta-arrestin and AP2 interaction; inhibition, % at 10 µM; FITC-arrestin peptide / GST-AP2 beads, flow cytometry; AP2 beta2 appendage carries R879A mutation; hit rate 0.31% among 340,000;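 active = inhibition above a set limit, near 3 SD of compounds lacking own fluorescence, cut at about 54% in these data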
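test system = AP2 appendage R879A on GSH beads | buffer or medium = PBS plus Tween 20 (0.05%) and BSA (0.1%) | incubation = 12 min plus 1 h, RT | detection = bead flow cytometry, FITC channel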
ABCB6 inh 2 – human ABCB6 transporter inhibition | Q9NP58 | K562-ABCB6 porphyrin accumulation, flow cytometry, 1 h; hits give low values | fluorescence ratio to DMSO, % at 10 µM | hit rate 0.19% among 360,000;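 active = fluorescence ratio to DMSO below 75%, the collection mean minus 3 SD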;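 note: signal is porphyrin accumulated inside mitochondria; lower ratio means ABCB6 inhibition with less porphyrin fluorescence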
Target sequence (Q9NP58 whole entry, looked up): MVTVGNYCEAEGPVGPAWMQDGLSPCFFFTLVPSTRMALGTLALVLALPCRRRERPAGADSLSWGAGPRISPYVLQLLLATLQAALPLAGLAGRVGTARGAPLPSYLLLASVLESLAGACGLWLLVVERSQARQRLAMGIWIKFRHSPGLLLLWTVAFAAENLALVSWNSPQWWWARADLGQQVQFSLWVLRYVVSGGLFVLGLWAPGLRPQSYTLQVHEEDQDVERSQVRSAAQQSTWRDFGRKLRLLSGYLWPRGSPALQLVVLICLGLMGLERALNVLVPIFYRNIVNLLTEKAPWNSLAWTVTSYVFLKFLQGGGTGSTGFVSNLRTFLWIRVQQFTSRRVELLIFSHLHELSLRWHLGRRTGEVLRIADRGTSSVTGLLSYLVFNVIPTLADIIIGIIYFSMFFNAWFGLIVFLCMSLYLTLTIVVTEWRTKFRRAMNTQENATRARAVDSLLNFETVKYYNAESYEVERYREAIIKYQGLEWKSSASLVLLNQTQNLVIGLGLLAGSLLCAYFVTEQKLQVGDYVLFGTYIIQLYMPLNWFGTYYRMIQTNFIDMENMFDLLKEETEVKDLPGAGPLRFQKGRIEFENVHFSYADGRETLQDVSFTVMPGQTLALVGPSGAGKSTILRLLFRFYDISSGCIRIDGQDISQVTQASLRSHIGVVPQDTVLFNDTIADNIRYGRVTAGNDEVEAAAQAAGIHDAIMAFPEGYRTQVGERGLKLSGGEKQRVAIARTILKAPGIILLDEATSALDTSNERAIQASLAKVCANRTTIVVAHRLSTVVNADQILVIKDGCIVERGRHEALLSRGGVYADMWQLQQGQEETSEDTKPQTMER
PG9 Ab binder – small molecules binding HIV-1 gp120 antibody PG9; TR-FRET gp120-PG9 antibody binding; inhibition, % at 6.7 µM; hit rate 0.43% among 360,000; AID 624416; in the data active = inhibition above about 8.5%
hiPSC survival – hiPSC single-cell survival enhancement | ATPlite luminescence; 100% = ROCK inhibitor wells, 0% = DMSO | survival enhancement, % at 20 µM | hit rate 0.044% among 360,000 | AID 602274; in the data active = survival enhancement above about 18%;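 note: cells exposed to compounds for 16 hours before the ATP read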
ABCB6 inh CP1 – blocks the human ABCB6 transporter; shares compounds with ABCB6 inh 2; K562-ABCB6 porphyrin accumulation, flow cytometry, 1 h; hits give low values; ratio response (% of DMSO), % at 10 µM; 700 tested, under 10 active;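 active = repeat-averaged ratio response below 75% of DMSO, the collection mean minus 3 SD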;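 note: median porphyrin fluorescence at 575 nm with 488 nm excitation from mitochondria; lower ratio means less porphyrin signal so ABCB6 inhibition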
Large screens that a line does not name were inactive (follow-up assays come after a bar, where shown). Shown are actives, neighbours in structure and some others; about 0.89% of the full set was active somewhere.

O=C1C(C=Nc2ccccc2)=C(O)c2ccccc21	ABCB6 inh 2 71 | ABCB6 inh CP1 inactive
COc1ccccc1Oc1nc2c(c(=O)n(Cc3ccccc3F)c(=O)n2C)n1C	ABCB6 inh 2 74 | ABCB6 inh CP1 inactive
CN1CCN(c2nc3ccccc3nc2C(C#N)C(=O)OC2CCCCC2)CC1 (stereo not given)	ABCB6 inh 2 65 | ABCB6 inh CP1 inactive
O=C(O)C(Cc1ccc(Cl)cc1)NS(=O)(=O)c1ccc(Cl)cc1 (stereo not given)	ABCB6 inh 2 49 | ABCB6 inh CP1 inactive
O=c1cc(CO)oc(CN2CCN(c3ccccc3)CC2)c1O	ABCB6 inh 2 73.0 | ABCB6 inh CP1 inactive
CNC12CCc3cc(OC)c(OC)c(c31)-c1cc3c(cc1C2)OCO3 (stereo not given)	none (no result: Arrestin-AP2 inh, ABCB6 inh 2, hiPSC survival)
CCOC(=O)C1CCN(S(=O)(=O)c2ccc(Cl)s2)CC1	ABCB6 inh 2 68 | ABCB6 inh CP1 inactive
Brc1ccccc1C1Cc2nnccc2CN1 (stereo not given)	none (no result: Arrestin-AP2 inh, ABCB6 inh 2, hiPSC survival)
CC1CCN(c2ccc3nnc(CCC(=O)N4CCCCC4)n3n2)CC1	none | ABCB6 inh CP1 inactive
CC1CCN(c2ccc3nnc(CCC(=O)NCC(C)c4ccccc4)n3n2)CC1 (stereo not given)	none
COc1ccc(C2/C(=C(/O)c3ccc(F)cc3)C(=O)C(=O)N2CCCN(C)C)cc1 (stereo not given)	none
CCCc1ccc(S(=O)(=O)NCc2nnc(SC)n2C)cc1	ABCB6 inh 2 63 | ABCB6 inh CP1 inactive
Cc1cc(C)cc(CC(=O)N2CCC2(C)C(=O)NS(=O)(=O)c2ccc(C#N)cc2)c1 (stereo not given)	none (no result: Arrestin-AP2 inh) | ABCB6 inh CP1 inactive
Cc1cc(NC(=O)CC#N)n(-c2nc3ccccc3[nH]2)n1	none
COc1ccc(N2C[C@@]3(O)CC[C@@H](O)[C@@H](OC)[C@@H]3[C@@](C)(O)[C@@H]2CC=C(C)C)cc1	none (no result: Arrestin-AP2 inh, ABCB6 inh 2, hiPSC survival)
CCOC(=O)C1CCN(S(=O)(=O)c2ccc(OCC)cc2)CC1	none | ABCB6 inh CP1 inactive
CC(C)c1ccc([N+](=O)[O-])cc1S(=O)(=O)N1CCN(C)CC1	ABCB6 inh 2 72 | ABCB6 inh CP1 inactive
Cc1cc(C)cc(CC(=O)N2CCC2(C)C(=O)NS(=O)(=O)c2cccc(OC(F)F)c2)c1 (stereo not given)	none (no result: Arrestin-AP2 inh) | ABCB6 inh CP1 inactive
CC(=Nc1ccc(Cl)cc1N)c1c(O)cc(C)oc1=O	none (no result: Arrestin-AP2 inh, ABCB6 inh 2, hiPSC survival)
COc1cc2c(cc1NC(=O)C1CCCO1)oc1ccccc12 (stereo not given)	none
CC(C)CCNC(=O)CCc1nnc2ccc(N3CCC(C)CC3)nn12	none | ABCB6 inh CP1 inactive
O=C(c1cc(-c2ccncc2)nc2ccccc12)N1CCN(c2ccccn2)CC1	ABCB6 inh 2 69.0 | ABCB6 inh CP1 inactive
COc1ccc(NC(=O)/C(=C\c2cccnc2)NC(=O)c2cccs2)cc1	none
C#CCN(Cc1cccc(F)c1)C(=O)c1nnc2c3cc(F)ccc3n(S(=O)(=O)c3ccc(OC)cc3)c2n1	none (no result: Arrestin-AP2 inh, ABCB6 inh 2, hiPSC survival)
COC(=O)[C@@H](NC(=O)Nc1ccc(S(N)(=O)=O)cc1)C(C)C	ABCB6 inh 2 71 | ABCB6 inh CP1 inactive
CC(C)c1[nH]nc2c1C(c1cccc(C(F)(F)F)c1)NC2=O (stereo not given)	none (no result: Arrestin-AP2 inh, ABCB6 inh 2, hiPSC survival)
CCCOc1cccc(C2/C(=C(\O)c3ccc4c(c3)OCCO4)C(=O)C(=O)N2CCCn2ccnc2)c1 (stereo not given)	none
COC(=O)c1cc2c(c3c4cc(OC)ccc4n(S(=O)(=O)c4ccc(OC)cc4)c13)C(=O)N(Cc1ccco1)C2	none (no result: Arrestin-AP2 inh, ABCB6 inh 2, hiPSC survival)
Cc1ccccc1C(=O)N=c1ccn(-c2nc3ccccc3nc2NS(=O)(=O)c2ccc(F)cc2)cc1	none
Cc1[nH]c2ccccc2c1CC(=O)Nc1ccc(Oc2cccnc2)cc1	none (no result: Arrestin-AP2 inh, ABCB6 inh 2, hiPSC survival)
CN(C)C(=O)c1cn(-c2ccccc2)nc1-c1cc2ccccc2o1	ABCB6 inh 2 35 | ABCB6 inh CP1 inactive
O=C(C1CCN(S(=O)(=O)c2c(Cl)cccc2Cl)CC1)N1CCCCCCC1	ABCB6 inh 2 72 | ABCB6 inh CP1 inactive
CC(=O)c1ccc(N2CCN(S(=O)(=O)c3ccc4c(c3)CCC(=O)N4)CC2)cc1	none (no result: Arrestin-AP2 inh)
O=C(COC(=O)CSc1ccc2ccccc2c1)NCc1ccc2c(c1)OCO2	ABCB6 inh 2 65 | ABCB6 inh CP1 inactive
O=C(N[C@@H](Cc1cccnc1)C(=O)N1CCC[C@H]1C(=O)NCCc1ccccc1Cl)c1ccccc1	none (no result: Arrestin-AP2 inh, ABCB6 inh 2, hiPSC survival)
COc1cc(C2=NOC(C(=O)N3CCCc4ccccc43)C2)cc(OC)c1OC (stereo not given)	ABCB6 inh 2 64 | ABCB6 inh CP1 inactive
CCCCN1CC(COCc2ccccc2)Oc2cccc(Oc3ccc(SC)c(C)c3)c2S1(=O)=O (stereo not given)	none (no result: Arrestin-AP2 inh, ABCB6 inh 2, hiPSC survival)
Cc1ccc(C)c(Cn2nnc3c(=O)[nH]c(C4CCN(C(=O)c5ccco5)CC4)nc32)c1	none | ABCB6 inh CP1 inactive
CCC(=O)NC1=C(NC(C)c2ccccc2)C(=O)c2ccccc2C1=O (stereo not given)	none
